PKD1 inh – PKD1 (human) kinase inhibition. Q15139. PKD1 kinase fluorescence polarization assay. hit rate 0.056% among 200,000. inhibition, % (test concentration not listed). AID 797; in the data active = inhibition above about 50%
TNAP inh noacc – blocks human TNAP activity with no phosphate acceptor present; P05186; purified TNAP, CDP-star luminescence, 30 min; inhibition, % at 20 µM; hit rate 0.26% among 200,000; AID 1012;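 active = tissue-nonspecific alkaline phosphatase inhibition above about 50% at 20 µM in the single-dose screen, limit read from the data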;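 also: 0% = DMSO negative control and 100% = EDTA positive control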
Target sequence (P05186 whole entry, looked up): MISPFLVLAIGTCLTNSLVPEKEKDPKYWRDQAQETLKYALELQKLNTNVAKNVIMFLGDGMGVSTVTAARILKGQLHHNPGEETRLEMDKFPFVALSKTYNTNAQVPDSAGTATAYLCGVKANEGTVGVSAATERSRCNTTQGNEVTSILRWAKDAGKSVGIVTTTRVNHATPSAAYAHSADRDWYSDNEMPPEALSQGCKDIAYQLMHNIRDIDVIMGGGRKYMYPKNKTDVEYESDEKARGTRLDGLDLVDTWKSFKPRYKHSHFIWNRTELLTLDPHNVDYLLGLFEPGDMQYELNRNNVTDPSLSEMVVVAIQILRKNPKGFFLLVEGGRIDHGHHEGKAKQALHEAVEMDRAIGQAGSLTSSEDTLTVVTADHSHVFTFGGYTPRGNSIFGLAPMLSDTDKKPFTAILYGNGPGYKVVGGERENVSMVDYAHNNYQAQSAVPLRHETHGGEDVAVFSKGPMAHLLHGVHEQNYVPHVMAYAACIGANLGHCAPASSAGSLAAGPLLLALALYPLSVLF
TNAP inh hiacc – inhibitors of human TNAP at high phosphate acceptor concentration | P05186 | purified TNAP, CDP-star luminescence, 1 M DEA | inhibition, % at 20 µM | hit rate 0.03% among 200,000;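 active = over 50% inhibition of tissue-nonspecific alkaline phosphatase at 20 µM in the single-dose screen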;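 also: plate controls were DMSO wells for no effect and EDTA-quenched wells as full inhibition for full effect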
TNAP act hiacc – TNAP (human) activation, high acceptor; 200,000 tested, under 10 active; activation factor at 20 µM; purified TNAP, CDP-star luminescence, 1 M DEA, 30 min; active compounds read high; 0 = EDTA background, 1 = DMSO-only activity; P05186;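 active = activation factor at least 2 at 20 µM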
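Dosing: 20 µM single point. System: human TNAP. Amount: TNAP 1/800 final. Incubation: 30 min, room temperature. Read-out: TNAP activation factor scaled between EDTA and DMSO control wells. Signal: luminescence from CDP-star hydrolysis. Medium: 1 M DEA, pH 9.8, Mg2+, Zn2+. Control set: EDTA negative control, DMSO positive control.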
* hit, by the source's call; / = no result given. The list is not random: actives were taken first. Their share in the collection is about 0.35%.

SMILES	PKD1 inh	TNAP inh noacc	TNAP inh hiacc	TNAP act hiacc
O=C(NNc1ccc(O)cc1)c1ccc(Br)cc1	1	44	2	1
COc1ccc(C2N(C(=O)CN3CCOCC3)CCN2S(=O)(=O)c2ccccc2)cc1 (stereo unspecified)	-13	-3	1	1
COc1ccccc1C(=O)Nc1ccc2c(c1)nc1n2CCSC1	-10	68*	2	1
CN(c1ccccc1)S(=O)(=O)c1cccc(C(=O)NCCc2ccc(O)c(O)c2)c1	4	51*	13	0.9
NC(=S)Nc1nc2ccccc2[nH]c1=O	2	71*	16	0.8
Cc1ccc(S(=O)(=O)Nc2ccc(N=Nc3ccc(O)cc3)cc2)cc1	-18	26	36	0.6
O=C(O)c1cc(-c2ccccc2)n[nH]1	8	86*	2	1
C=CCN=c1scc(C)n1/N=C/c1ccc(O)c(O)c1	-2	77*	8	0.9
O=C(CSc1n[nH]c(-c2ccccc2F)n1)NCC(=O)Nc1ccc(F)c(F)c1F	-1	89*	2	1
COc1cc2c(cc1OC)C(C)=NCC2	2	-5	10	0.9
COc1cc(/C=C/c2sc3ccccc3[n+]2CCCS(=O)(=O)[O-])ccc1O	5	55*	57*	0.4
COc1cc(Cc2ccc(N)c(OC)c2)ccc1N	12	-4	2	1
Cc1cc(NC(=O)COC(=O)c2cccc(O)c2)no1	-2	52*	-1	1
CCCC(C)NC(=O)c1nc(-c2ccccc2)n(-c2ccccc2)n1 (stereo unspecified)	-3	-2	-7	1.1
CCOc1ccc(S(=O)(=O)Nc2ccc(O)c(Sc3ncn[nH]3)c2)cc1	4	77*	2	1
O=C(NC(=S)Nc1cccc(NC(=O)c2ccccc2)c1)c1cccc([N+](=O)[O-])c1	4	3	4	1
N#C/C(=C\c1ccncc1)c1nc2ccccc2c(=O)[nH]1	-3	54*	3	1
C/C(=N\NC(=O)c1cc(C(C)C)[nH]n1)c1ccco1	7	-56	-2	1
CN=c1scc(-c2ccco2)n1/N=C/c1ccc(O)c(O)c1	-2	67*	11	0.9
CC(C)c1cc(C(=O)N/N=C/c2ccco2)n[nH]1	-13	61*	-2	1
CCc1c(C)[nH]c2nc3ccccc3n2c1=O	7	51*	-1	1
CCOc1cccc(-c2cc(C(=O)NN)[nH]n2)c1	5	-7	-1	1
COc1ccc(-c2ccnc(-c3ccc(O)cc3)n2)cc1	2	-7	-7	1.1
c1coc(-c2ccnc(-n3cccc3)n2)c1	-1	-9	-3	1
COc1cccc(-c2cc(N3C(=O)Nc4ccccc4N3O)n[nH]2)c1	-2	1	-4	1
SMILES	PKD1 inh	TNAP inh noacc	TNAP inh hiacc	TNAP act hiacc
COc1ccc(-c2[nH]ncc2CN2CCCC2c2nonc2C)c(F)c1 (stereo unspecified)	-4	51*	-6	1.1
O=C(CSc1n[nH]c(-c2ccccc2)n1)Nc1ncccn1	32	36	0	1
CC(=O)NS(=O)(=O)c1cccnc1Nc1cccc(Cl)c1C	-7	-5	2	1
CC(C)c1nc(SCC(=O)Nc2cccc(S(N)(=O)=O)c2)n[nH]1	5	57*	-2	1
Cc1c(/C=N/NC(=O)c2cccnc2)cc(C#N)n1C	-10	-11	-5	1
Cc1nc2c3cnn(-c4ccc(C)c(C)c4)c3ncn2n1	-3	81*	2	1
O=C(Nc1ccc(Cl)cc1)N1CCN(c2ncccn2)CC1	-7	-6	-4	1
Cn1cccc1-c1cc(C(=O)O)[nH]n1	/	70*	2	1
CC1=C(C(=O)OCC(C)C)[C@]23C(=O)c4ccccc4[C@@]2(O1)OC(N)=C3C#N	-3	-1	-1	1
CSc1ccc(S(=O)(=O)Nc2ccc(S(=O)(=O)Nc3ccc(C)cc3)cc2)cc1	6	-2	3	1
COC(=O)Cc1ccc(NC(=S)NCc2ccccc2OC)cc1	0	-11	-5	1
Fc1ccc(C(c2nnnn2CCc2ccccc2)N2CCCc3ccccc32)cc1 (stereo unspecified)	2	-10	-6	1.1
Brc1ccc(C2NCCS2)cc1 (stereo unspecified)	7	72*	2	1
Cc1ccc(NC(=O)c2ccc(Nc3c([N+](=O)[O-])cc([N+](=O)[O-])cc3[N+](=O)[O-])cc2)cc1	-9	-6	54*	0.5
COc1ccc(-c2[nH]ncc2CN2CCN(Cc3cccs3)CC2)c(F)c1	3	63*	-5	1
Cc1ccc(NS(=O)(=O)c2cc([N+](=O)[O-])ccc2NNC(=S)Nc2cccc(Cl)c2)c(C)c1	5	40	58*	0.4

Assay outcomes (PubChem)
